{"data": "Measured values collected from several papers", "target": "Serine/threonine-protein kinase 26 (STK26, Homo sapiens, UniProt Q9P289)"}
{"Compound": "Cc1nn(C)cc1-c1nc2c(N3CCN(Cc4ccc(Cl)cc4)CC3)c(Cl)cnc2[nH]1", "test": "binding, competition with immobilised ligand", "conditions": "1 µM", "endpoint": "remaining binding", "result": "100%"}
{"Compound": "O=c1[nH]c2ccccc2n1C1CCN(Cc2ccc(-c3[nH]c4cc5ncnc5cc4nc3-c3ccccc3)cc2)CC1", "test": "cell-free assay", "conditions": "0.5 µM", "endpoint": "remaining signal", "result": "102%"}
{"Compound": "COc1ncccc1-c1cnn2ccc(N3CCN(C(=O)OC(C)C)CC3)nc12", "test": "binding, competition with immobilised ligand", "conditions": "1 µM", "endpoint": "remaining binding", "result": "92%"}
{"Compound": "Cn1cncc1[C@@](O)(COc1ccc(C#N)cc1-c1ccc(OC(F)(F)F)cc1)c1ccc(C#N)cc1", "test": "cell-free assay, competition with immobilised ligand", "conditions": "1 µM", "endpoint": "remaining binding", "result": "99%"}
{"Compound": "Cn1cc(-c2cc(F)cc(N3CCn4c(cc5c4CCCC5)C3=O)c2CO)cc(Nc2ccc(N3CCN(C4COC4)CC3)cn2)c1=O", "test": "enzyme activity, inhibitor", "conditions": "0.1 µM", "endpoint": "inhibition", "result": "14%"}
{"Compound": "Nc1ncc(-c2nc(N3CCOCC3)nc(N3CCOCC3)n2)c(C(F)F)n1", "test": "binding, competition with immobilised ligand", "conditions": "10 µM", "endpoint": "remaining binding", "result": "91%"}
{"Compound": "N#CC1(c2ccccn2)CCN(Cc2cc(C(=O)O)c(=O)n3ccccc23)CC1", "test": "cell-free assay, competition with immobilised ligand", "conditions": "1 µM", "endpoint": "remaining binding", "result": "100%"}
{"Compound": "CCN1CCN(Cc2ccc(NC(=O)c3ccc(C)c(/C=C/c4cnc5[nH]ccc5c4OC)c3)cc2C(F)(F)F)CC1", "test": "target engagement in cells, inhibitor, chemoproteomics", "test system": "A-375", "conditions": "50 nM", "endpoint": "inhibition", "result": "-14.9%"}
{"Compound": "CC(C)(C)c1cc(C=C(C#N)C#N)cc(Br)c1O", "test": "enzyme activity, inhibitor", "conditions": "0.5 µM", "endpoint": "remaining activity", "result": "95.2%"}
